The source of these data is ChEMBL document CHEMBL1156169, “Discovery of triarylethanolamine inhibitors of the Kv1.5 potassium channel” (Bioorg Med Chem Lett, 2010).

A short description of series [1]: Aqueous solubility at pH 7.4. Type of series: physicochemical. An outline of the steps: (§1)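 Solubility measured in buffered aqueous solution at the pH stated for each line and expressed as mg/mL. Solid samples were checked by microscopy under plain polarized light and were crystalline; the specific crystal form was not determined.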
Series [2] can be described thus: Aqueous solubility at pH 5.2. Type of series: physicochemical. Put shortly:
as §1

The nature of series [3]: Clearance in rat. As to conditions: in vivo. In kind it is ADME, organism-based.
Series [4] in a line: Volume of distribution in rat. Type of series: ADME, organism-based. The note with it: in vivo.
A short description of series [5]: Half life in rat. In kind it is ADME, organism-based. As to conditions: in vivo.
The nature of series [6]: Plasma concentration in rat at 0.01 mg/kg/min, iv after 20 mins. In kind it is ADME, organism-based. Set-up: route intravenous.
Series [7] can be described thus: Plasma concentration in rat at 0.03 mg/kg/min, iv after 20 mins. Set-up: route intravenous. In kind it is ADME, organism-based.
The nature of series [8]: Plasma concentration in rat at 0.06 mg/kg/min, iv after 20 mins. Type of series: ADME, organism-based. Further details: route intravenous.
A short description of series [9]: Plasma concentration in rat at 0.2 mg/kg/min, iv after 20 mins. In kind it is ADME, organism-based. Set-up: route intravenous.
Series [10] in a line: Plasma concentration in rat at 0.6 mg/kg/min, iv after 20 mins. In kind it is ADME, organism-based. Set-up: route intravenous.
The nature of series [11]: Drug level in rat plasma at 435 ug/kg/min, iv after 1 hr. In kind it is ADME, organism-based. As to conditions: 0.435 mg/kg.
A short description of series [12]: Drug level in rat brain at 435 ug/kg/min, iv after 1 hr. In kind it is ADME, organism-based. As to conditions: 0.435 mg/kg, read-out: Drug uptake.
The nature of series [13]: in vivo. The note with it: rat, brain/plasma, iv, 0.435 mg/kg.
The nature of series [14]: Aqueous solubility at pH 7.2. In kind it is physicochemical. Put shortly:
as §1

The structures appear in SMILES notation. ≈ marks a conversion by molar mass, not a printed value.

One may read the solubility as the dissolved amount per volume that the medium holds. What is called clearance is the rate of elimination divided by the concentration. Lower therefore signals a low capacity for elimination. The term Vd denotes a proportionality between amount in the body and measured concentration, not a real space. A low value points to little distribution into tissue. Broadly, the half-life is how long it takes for the measured level to halve. For orientation: Kp means tissue or fluid exposure divided by exposure in the circulation. Turning to `OC(c1cccnc1)(c1cccnc1)C(c1ccccc1)N1CCCC1` (stereo not given), the solubility in series [1] was 110 µg/mL (≈ 318 µM); in series [2], 1400 µg/mL (≈ 4050 µM). Further, in series [3], the clearance was determined as 59 mL/min/kg. For the same compound, in series [4], the Vd came to 3.4 L/kg. The half-life in series [5] was 1.1 h. Also, the concentration at 20 min in series [6] was 0.185 µM; in [7] it was 0.651 µM; in series [8], 1.78 µM; in [9], 4.9 µM; in series [10] it was 9.62 µM. The concentration at 1 h in [11] came out at 23.4 µM; in series [12], 13.7 µM. The compound also yielded a partition ratio (Kp) at 1 h in [13] of 0.58.

Take `OC(c1cccnc1)(c1cccnc1)C(c1ccccc1)N1CCCCC1` (stereo not given): the concentration in solution in series [1] (solubility) came to 5.4 µg/mL (≈ 15 µM).

In turn, `OC(c1cccnc1)(c1cccnc1)C(c1ccccc1)N1CCOCC1` (stereo not given) had a solubility in series [14] of 43 µg/mL (≈ 119 µM).
